# Measurements published in the RNAGym collection of RNA variant scans (doi:10.1101/gad.245936.114).
# Variants at the floor of the assay were thinned out.
# B1: tRNA (parent)
# chain: CUCUCGGUAGCCAAGUUGGUUUAAGGCGCAAGACUUUAAUUUAUCACUACGAAAUCUUGAGAUCGGGCGUUCGACUCGCCCCCGGGAGAUUUUUUCCUCGAGCAA
# Variants of: B1
# Test: nonsense suppression (GFP-seq) (ratio to wild type); higher = more function; SUP4oc tRNA, yeast GFP reporter sort-seq
# Method in brief: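 Nonsense suppression (GFPSEQ) is the median GFP/RFP ratio of each sorting bin, weighted by the variant's estimated share of cells in that bin and expressed relative to the unmutated parent tRNA. Yeast strains carried genome-integrated variants of an ochre-suppressor tRNA from a library with ~3% random mutations, plus a galactose-driven GFP ochre reporter and RFP, and were grown in raffinose/galactose medium containing 80 mg/L adenine. Cells were sorted into GFP/RFP bins, each bin was Illumina-sequenced (phred ≥30), and variants were kept only with ≥100 reads and ≥30 cells.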
row,Variant,nonsense suppression
1,CUCUCGGUAGGCAAGUUGGUUUAAGGCGCAAGACUUUAAUUUAUCACUACGAAAUGUUGAGAUCGGGCGUUCGACUCGCCCCCUGGAGAUUUUUUCCUCGAGCAA [C11G C56G G84U],≤ 0.026
2,CUCUCGGUUGCCAUGUUGGUUUAAGGCGCAAGACUUUAAUUUAUCACUACGAAAUCUUGAGAUCGGGCGUUCGACUCGCCCCCGGGAGAUUUUUUCCUCGAGCAA [A9U A14U],0.0588
3,CUCUCGGUAGCCAAUUUGGUUUAAGGCGCAAGACAUUAAUUUAUCACUACGAAAUCUUGAGACCGGGAGUUCGACUCGCCCCCGGGAGAUUUUUUCCUCGAGCAA [G15U U35A U63C C68A],≤ 0.026
4,CUCUCGGUAGCCAAGUUGGUUUAAACCGCAAGACUUUAAUUUAUCACUACGAAAUCUUGAGAUCGGGCGUUCGACUCGCCCCCGGGAGAUUUUUUCCUCGAGCAA [G25A G26C],≤ 0.026
5,CUCUCGGUAGCCAAGCUGGUUUAAGGCGCAAGACUUUAAUUUAUCACUACGAAAUCUUGAGAUCGGGCGUUCGACUCGCCCCCGGGAGAUUUUUUCCUCGAGCAA [U16C],0.862
6,CGCUCGGUAGCCAAGUUGGUUUAAGGCUCAAGACCUUAAUUUAUCACUACGAAAUCUUGAGAUCGGGCGUUCGACUCGCCCCCGGGAGAUUUUUUCCUCGAGCAA [U2G G28U U35C],≤ 0.026
7,CUCUCGGUAGCCAAGUUGGUUUAAGGUGCAAGACUUUAAUUUAUCACUACGAAAUCUUGAGUUCGGGCGUUCGACUCGCCCCCGGGAGAUUUUUUCCUCGAGCAA [C27U A62U],0.0346
8,CUCUCGGUAGCCAAGUUGGUUUAAGGUGCAAGACUUUAAUUUAUCACUACGAAAUCUUGAGAUCGGGCGUUCGACUCGCUCCCGGGAGAUUUUUUCCUCGAGCAA [C27U C80U],0.0446
9,CUAUCGGUAGCCAAGUUGGCUUAAGGCGCAAGACUUUAAUUUAUCACUACGAAACCUUGAGAUCGGGCGUUCGACUCGCCCCCGGGAGAUUUUUUCCUCGAGCAA [C3A U20C U55C],≤ 0.026
10,CUCUCGGUAGCCAAGUUGGUUUAAGGAGCAAGACUUUAAUUUAUCACUACGAAAUCUUGAGAUCGGGCGUUCGACUCGCCCCCGGGUGAUUUUUUCCUCGAGCAA [C27A A87U],≤ 0.026
11,CUCUAGGAAGCCAAGUUGGUUUAAGGCGCAAGACUUUAAUUUAUCACUACGAAAUCUUGAGAUCGGGCGUUCGACUCGCCCCCGGGAGAUUUUUUCCUCGAGCAA [C5A U8A],≤ 0.026
12,CUCUCGGUAGCCAAGUUGGUUUAAGGCGCAGGACUUUAAUUUAUCACUACGAAAUCUUGAGAUCGGGCGUUCGACUCGCCCCCGGGAGAUUUUUUCCUCGAGCAA [A31G],1.08
13,CUCUCGAUAGCCAAGUUGGUUUAAGGCUCAAGAAUUUAAUUUAUCACUACGAAAUCUUGAGAUCGGGCGUUCGACUCGCCCCCGGGAGAUUUUUUCCUCGAGCAA [G7A G28U C34A],≤ 0.026
14,CUCUCGGUAACCAAGUUGGUUUAAGGCGCAAGCUUUUAAUUUAUCACUACGAAAUCUUGAGAUCGGGCGUUCGACUCGCCCCCGGGAGAUUUUUUCCUCGAGCAA [G10A A33C C34U],≤ 0.026
15,CUCUCGGUAGCCAAGUUGGUUUAAGGCGCAAGACUUUAAUUUAUCACUACGAAAUCUUGAGAUCGGGCGUUCGACUCGCCUCCGGGAGAUUUUUUCCUCGAGCAA [C81U],1.16
16,CUCUCGGUAGCCAAGUUGGUUUAAGGCCCAAGACUUUAAUUUAUCACUACGAAAGCUUGAGAUCGGGCGUUCGACUCGCCCCCGGGAGAUUUUUUCCUCGAGCAA [G28C U55G],≤ 0.026
17,CUCUCGGUAGCCAAGUUGGUUUAAGGCGCAAGACUUUAAUUUAUCACUACGAAAUCUUGUGAUCGGGCGUUCGACUCGCCCCCGGGGGAUUUUUUCCUCGAGCAA [A60U A87G],1.02
18,CUCUCGGUAGCCAAGUCGGUUUACGGCGCAAGACUUUAAUUUAUCACUACGAAAUCUUGAGAUCGGGCGUUCGACUCGCCCCCGGGAGAUUUUUUCCUCGAGCAA [U17C A24C],0.276
19,CUCUCGGUAGCCAAGUUGGUUUAAGGCGCAAGACUUUAAUUUAUCACUACGAAAUCUUGAGAUCGGGCGUUCGACUCCCCCCCUGGAGAUUUUUUCCUCGAGCAA [G78C G84U],0.0271
20,CUCUCGGUAGCUAAGUUGGUUUAAGGCGCAAGACUUUAAUUUAUCACUACGAAAUCUUGAGAUCGGGCGAUCGACUCGCCCCCGGGAGAUUUUUUCCUCGAGCAA [C12U U70A],0.048
21,CUCUUGGUAGCCAAGUUGGUUUAAGGCGCAAGACUUUAAUUUAUCACUACGAAAUCUUGAGAUCGGGCGUUCGAUUCGCCCCCGGGAGAUUUUUUCCUCGAGCAA [C5U C75U],0.0347
22,CUCUCGCUAGCCAAGUUGGUUUAAGGCGCAAGACGUUAAUUUAUCACUACGAAAUCUUGAGCUCGGGCGUUCGACUCGCCCCCGGGAGAUUUUUUCCUCGAGCAA [G7C U35G A62C],≤ 0.026
23,CUCGCGGUAGCCAAGUUGGUUUAAGGCGCAGGACUUUAAUUUAUCACUACGAAAUCUUGAGAUCGGGCGUUCGACUCGCCCCCGGGAGAUUUUUUCCUCGAGCAA [U4G A31G],0.0398
24,CUCUCGGUAGCCAAGUUGGUUUAAGGCGCAAGACUUUAAUUUAUCACUACGAAAUCUUGAGAUCGGGCGCUCGACUCACCCCCGGGAGAUUUUUUCCUCGAGCAA [U70C G78A],0.0308
25,CUCUCGGUAGCCCAGUUGGUUUAAGGCGCAAGACUUUAAUUUAUCACUACGAAAUCUUGAGAUCGCGCGUUCGACUCGCCCCCGGGAGAUUUUUUCCUCGAGCAA [A13C G66C],≤ 0.026
26,CUCUCGGUAGCCAAGUUGGUUUAAGGCGCAAGACUUUAAUUUAUCACUACGAAAUCUUGAGAUCGUGAGUUCGACUCGCCCCCGGAAGAUUUUUUCCUCGAGCAA [G66U C68A G86A],≤ 0.026
27,CUCUCGGUAGUCAAGUUGGUUUAAGGCGCAAGACUUUAAUUUAUCACUACGAAAUCUUGAGAUCGGGCGUUCGACUCUCCCCCGGGAGAUUUUUUCCUCGAGCAA [C11U G78U],≤ 0.026

row,Variant,nonsense suppression
1,CUCUCGGUAGCCAAGUUGGUUUAAGGCGUUAGACUUUAAUUUAUCACUACGAAAUCUUGAGAUCGGGCGUUCGACUCGCCCCCGGGAGAUUUUUUCCUCGAGCAA [C29U A30U],0.124
2,CUCUCGGUAGCCAAGUUGGUUUAACGCCCAAGACUUUAAUUUAUCACUACGAAAUCUUGAGUUCGGGCGUUCGACUCGCCCCCGGGAGAUUUUUUCCUCGAGCAA [G25C G28C A62U],≤ 0.026
3,CUCCCGGUAGCCAAGUUGGUUUAAGGCGCAAGACUUUAAUUUAUCACUACGAAAUCUUGAGAUCGGGCGUCCGACUCGCCCCCGGGAGAUUUUUUCCUCGAGCAA [U4C U71C],≤ 0.026
4,CUCUCGGUAGCCAAGUUGGUUUAGGGCGCAAGACUUUAAUUUAUCACUACGAAAUCUUGAGAUCGGGCGUUCGACUCGCCCCCGAGAGAUUUUUUCCUCGAGCAA [A24G G85A],0.189
5,CUCUCGGUAGCCAAGUUGGUUUAAGGCGCGAGACUUUAAUUUAUCACUACGAAAUCUUGAGAUCGGGCGUUCGUCUCGCCCCCGGGAGAUUUUUUCCUCGAGCAA [A30G A74U],0.028
6,CUCUCGGUAGCCUAGUUGGUUGAAGGCGCAAGACUUUAAUUUAUCACUACGAAAUCUUGAGAUCGGGCGUUCGACUCGCCCCCGGGAGAUUUUUUCCUCGAGCAA [A13U U22G],1.06
7,CUCUCGGUAGCCAAGUUGGUUUAAGGCGCAAGAAUUUAAUUUAUCACUACGAAAUCUUGAGAUCGGGCGUUCGACUCGCCCCCGGGGGAUUUUUUCCUCGAGCAA [C34A A87G],≤ 0.026
8,CUCUCGGUAGCCGAGUUGGUUUAAGGCGCAAGACUUUAAUUUAUCACUACGAAAUCUUGAGAUCGGGCGUUCGACUCGCCCCCGAGAGAUUUUUUCCUCGAGCAA [A13G G85A],0.214
9,CUCUCGGUAGCCAAGUUGGGUUAAGGCGCAAGACUUUAAUUUAUCACUACGAAAUCUUGAGAUCGGGCGUUCGACUCGCUCCCGGGAGAUUUUUUCCUCGAGCAA [U20G C80U],0.202
10,CUCUCGGUAGCCUAGUUGGUUUAAGGCGCAAGACUUUAAUUUAUCACUACGAAAUCUUGAGAUCGGGCGUUCGUCUCGCCCCCGGGAGAUUUUUUCCUCGAGCAA [A13U A74U],0.051
11,CUCUCGGUAGCCAAGUUGGUUUAAGGCGCAAGACUUUAAUUUAUCACUACGAAAUCGUGAGAUCGGGCGUUCGACUCACCCCCGGGAGAUUUUUUCCUCGAGCAA [U57G G78A],0.0374
12,CUCUCGGUAGCCAAGGUGGUUUAAGGCGCAAGACUUUAAUUUAUCACUACGAAAUCUUGGGAUCGGGCGUUCGACUCGCCCCCGGGAGAUUUUUUCCUCGAGCAA [U16G A60G],0.39
13,CUCUCGGUAGCCAAGUUGGUUUAAGGCGCAAGACUUUAAUUUAUCACUACGAAAUCUUGAGAUCGGGCGUUCGACUCACCCCCGGGACAUUUUUUCCUCGAGCAA [G78A G88C],0.0845
14,CUCUCGGCAGCCAAGUUGGUUUAAGGCGCAGGACUUUAAUUUAUCACUACGAAAUCUUGAGAUCGGGCGUUCGACUCGCCCCCGGGAGAUUUUUUCCUCGAGCAA [U8C A31G],0.0327
15,CUCUCGGUAGCCUAGUUGGUUUAAGGUGCAAGACUUUAAUUUAUCACUACGAAAUCUUGAGAUCGGGCGUUCGACUCGCCCCCGGGAGAUUUUUUCCUCGAGCAA [A13U C27U],0.209
16,CUCUCGGUAGCCAAGUUGGUUUAAGGCGCAAGCCUUUAAUUUAUCACUACGAAAUAUGGAGAUCGGGCGUUCGACUCGCCCCCGUGAGAUUUUUUCCUCGAGCAA [A33C C56A U58G G85U],≤ 0.026
17,UUCUCGGUAGCCAAGUUGGUUUAAGACGCAAGACUUUAAUUUAUCACUACGAAAUCCUGAGAUCGGGCGUUCGACUCGCCCCCGGGAGAUUUUUUCCUCGAGCAA [C1U G26A U57C],≤ 0.026
18,CUCUCGGUAGCCAAGUUGGUUUAAGGCGCAAGUCUUUAAUUUAUCACUACGAAACCUUGAGAACGGGCGCUCGACUCGCCCCCGGGAGAUUUUUUCCUCGAGCAA [A33U U55C U63A U70C],≤ 0.026
19,CUCUCGGUAGUCAAGUUGGUUUAAGGCGCAAGACUUUAAUUUAUCACUACGAAAUCUUGAGAUCGGGCGUUCGACUCGCCCCCGGGAGCUUUUUUCCUCGAGCAA [C11U A89C],≤ 0.026
20,CUCUCGGUAGCCAAGUUGGUUUAAGGCCCAAGACUUUAAUUUAUCACUACGAAAUCAUGAGAUCGGGCGUUCGACUCGCCCCCGGGAGAUUUUUUCCUCGAGCAA [G28C U57A],0.0447
21,CUCUCGGUAGCCUAGUUGGUUUAAGGCGUAAGACUUUAAUUUAUCACUACGAAAUCUUGAGAUCGGGCGUUCGACUCGCCCCCGGGAGAUUUUUUCCUCGAGCAA [A13U C29U],0.751
22,CUCUCGGUAGCUGAGUUGGUAUAAGGCGCAAGACUUUAAUUUAUCACUACGAAAUCUUGAGAUCGGGCGUUCGACUCGCCCCCGGGAGAUUUUUUCCUCGAGCAA [C12U A13G U21A],0.0262
23,CUCUCGGUAGCCAAGUUGGUUUAAGGCGCAAGACUUUAAUUUAUCACUACGAAAUCUUGAGAUCGGGCGUUCGACUCGCCCCCGAGUGAUUUUUUCCUCGAGCAA [G85A A87U],0.19
24,CUCUCGUUAGCCAAGUUGGUUUAAGGCGCAAACCUUUAAUUUAUCACUACGAAAUCUUGAGAUCGGGCGUUCGACUCGCCCCAGGGAGGUUUUUUCCUCGAGCAA [G7U G32A A33C C83A A89G],≤ 0.026
25,CUCUGGGUAGCCAAGUUGGUUUAAGGCGCAAGACUUUAAUUUAUCACUACGAAAUCUUGAAAUCGGGCGUUCGACUCGCCCCCGGGAGAUUUUUUCCUCGAGCAA [C5G G61A],≤ 0.026
26,CUCUCGGUAGCCAAGUUGGUUUAAGGCGCAAGACUUUAAUUUAUCACUACGAAUUCUUGAGAUCGGGCGUUCGACUCGCCCCCGUGAGAUUUUUUCCUCGAGCAA [A54U G85U],1.01
27,GUCUCGGUAGCCUAGUUGGUUUAAUGCGCAAGACUUUAAUUUAUCACUACGAAAUCUUCAGAUCGGGCGUUCGACUCGCCCCCGGGAGAUUUUUUCCUCGAGCAA [C1G A13U G25U G59C],≤ 0.026
